Assay results: ChEMBL document CHEMBL2331310 (Bioorg Med Chem Lett, 2013)
Calls of active or inactive are those of the source. The calls are words filed in the database; no cut-off is given here.

Legend:
DU-145 [1] = test: Cytotoxicity against human DU145 cells expressing AGT after 4 to 24 hrs by clonogenic assay; assay type: functional; conditions: read-out: LC50 (the source's name)
Outline: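 Human prostate carcinoma cells with natural AGT expression (42,000 molecules/cell) were exposed to graded concentrations for 4 h or 24 h. LC50 was read from cytotoxicity curves.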

EMT6 [2] = test: Cytotoxicity against mouse AGT negative EMT6 cells under aerobic conditions after 4 to 24 hrs by clonogenic assay; assay type: functional, cell-based; conditions: for CC50: read-out: LC50 (the source's name)
Outline: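 Murine mammary carcinoma cells lacking AGT expression were exposed to graded concentrations for short (4 h) or long (24 h) periods. LC50 was taken from cytotoxicity curves.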

DU-145 [3] = test: Cytotoxicity against human DU145 cells expressing AGT after 4 to 24 hrs by clonogenic assay in presence of 100 uM of AGT inhibitor O6-BG; assay type: functional, cell-based
Outline: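 DU145 cells (42,000 AGT molecules/cell) were pretreated with 100 μM O6-BG for 2 h, then exposed to graded drug concentrations. Cytotoxicity was then assessed.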

L1210 = test: Binding affinity to mouse L1210 cell DNA assessed as DNA cross-linking activity at 10 to 50 uM using H33258 dye by rapid DNA renaturation assay; assay type: cell-based
DU-145 [4] = test: Cytotoxicity against human DU145 cells expressing AGT at 10 to 80 uM after 4 hrs by clonogenic assay; assay type: functional, cell-based
Outline: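 DU145 human prostate carcinoma cells, which naturally express about 42,000 AGT molecules/cell, were exposed to graded drug concentrations for 4 h or 24 h. Cytotoxicity was expressed as LC50.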

[5] = Half life in 1 mM potassium phosphate buffer at pH 7.4 at 50 uM by spectrophotometric analysis; assay type: physicochemical
DU-145 [6] = test: Induction of AGT ablation in human DU145 cells assessed as [benzene-3H]-O6-benzylguanine binding at 80 uM after 4 hrs; assay type: functional
Outline: (§1)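 DU145 human prostate carcinoma cells (about 42,000 AGT molecules/cell) were treated with 80 μM agent for 2 h or 4 h. Remaining AGT level was then measured relative to untreated cells.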

DU-145 [7] = test: Ratio of laromustine IC50 for compound IC50 for human DU145 cells expressing AGT; assay type: functional
DU-145 [8] = test: Induction of AGT ablation in human DU145 cells assessed as [benzene-3H]-O6-benzylguanine binding at 80 uM after 2 hrs; assay type: functional; outline: as §1
EMT6 [9] = test: Ratio of laromustine IC50 for compound IC50 for mouse AGT negative EMT6 cells; assay type: functional

| SMILES | CC50 (DU-145 [1]) [µM] | IC50 (EMT6 [2]) [µM] | Activity (DU-145 [3]) | CC50 (EMT6 [2]) [µM] | Activity (L1210) | Activity (DU-145 [4]) | half-life at 50 µM [5] [min] | Activity (DU-145 [6]) | Ratio IC50 (DU-145 [7]) | Activity (DU-145 [8]) | Ratio IC50 (EMT6 [9]) |
| --- | --- | --- | --- | --- | --- | --- | --- | --- | --- | --- | --- |
| CN(NS(C)(=O)=O)S(C)(=O)=O | 1600 | 3000 | – | – | – | – | – | – | – | – | – |
| CNC(=O)N(N(CCCl)S(C)(=O)=O)S(C)(=O)=O [LAROMUSTINE] | > 80 | – | Active | 8.3 | Active | Active | – | – | – | – | – |
| CS(=O)(=O)NN(CCCl)S(C)(=O)=O [VPN-4090CE] | – | – | – | – | Active | – | 0.55 | – | – | – | – |
| CN(N=O)C(=O)N(N(CCCl)S(C)(=O)=O)S(C)(=O)=O | 6.3 | – | Active | 0.7 | Active | Active | 10 | >90% | >12 | >80% | 12 |
| CN(N(C(=O)N(CCCl)N=O)S(C)(=O)=O)S(C)(=O)=O | – | – | Active | – | Active | Active | 13.4 | Active | – | Active | – |
